Measurements published in ChEMBL document CHEMBL1153349, “3-Hydroxy-4-oxo-4H-pyrido[1,2-a]pyrimidine-2-carboxylates--a new class of HIV-1 integrase inhibitors” (Bioorg Med Chem Lett, 2009).

Key:
[1] = molecular target: Human immunodeficiency virus type 1 integrase (Human immunodeficiency virus 1, UniProt Q7ZJM1); test: Inhibition of HIV1 recombinant integrase strand transfer activity
[2] = test system: Human immunodeficiency virus 1; test: Antiviral activity against HIV1 3B infected in human MT4 cells after 3 days by ELISA in presence of 10% fetal bovine serum; type: functional; conditions: Human immunodeficiency virus 1, 3B, MT4, 72 h; read-out: CIC95
Summary of the method: (§1)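 HIV-1 infection spread was measured in cell culture (spread assay) under low-serum (10% fetal bovine serum) or high-serum (50% normal human serum) conditions.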

[3] = test system: Human immunodeficiency virus 1; test: Antiviral activity against HIV1 3B infected in human MT4 cells after 3 days by ELISA in presence of 50% normal human serum; type: functional; conditions: Human immunodeficiency virus 1, 3B, MT4, 72 h; read-out: CIC95; summary of the method: as §1
[4] = test system: MT4; test: Cytotoxicity against human MT4 cells assessed as morphological changes up to 50 uM after 4 days; type: cell-based; conditions: mt4, 96 h
[5] = Half life in rat plasma at 3 mg/kg, iv and po; type: ADME, organism-based; design: dose 3 mg/kg, route oral
Summary of the method: (§2)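 Rats were dosed at 3 mg/kg both intravenously and orally, and the plasma PK profile was obtained. Parameters were AUC, plasma half-life and oral bioavailability (F%). Plasma clearance was taken from the IV dose.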

[6] = Plasma clearance in rat at 3 mg/kg, iv; type: ADME, organism-based; design: dose 3 mg/kg, route intravenous; summary of the method: as §2
[7] = Oral bioavailability in rat at 3 mg/kg; type: ADME, organism-based; conditions: in vivo; summary of the method: as §2
[8] = test system: Rattus norvegicus; test: AUC in rat plasma at 3 mg/kg, iv and po; type: ADME, organism-based; design: dose 3 mg/kg, route oral; conditions: in vivo; summary of the method: as §2

Sequence of Human immunodeficiency virus type 1 integrase (Q7ZJM1 whole entry): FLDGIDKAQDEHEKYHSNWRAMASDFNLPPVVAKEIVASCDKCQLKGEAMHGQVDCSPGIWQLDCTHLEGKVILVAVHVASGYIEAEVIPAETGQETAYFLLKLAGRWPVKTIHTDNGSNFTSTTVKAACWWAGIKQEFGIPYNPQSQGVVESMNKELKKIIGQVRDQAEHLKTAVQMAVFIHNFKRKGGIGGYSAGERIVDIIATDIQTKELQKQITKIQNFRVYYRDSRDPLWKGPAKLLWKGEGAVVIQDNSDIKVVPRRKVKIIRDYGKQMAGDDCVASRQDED

Compound | IC50 [1] [nM] | half-life [5] [h] | clearance [6] [mL/min/kg] | bioavailability [7] [%] | AUC [8] [µM·h] | IC95 [2] [nM] | IC95 [3] [nM] | Activity [4]
O=C(Nc1cccn2c(=O)c(O)c(C(=O)NCc3ccc(F)cc3)nc12)c1ccccc1 | 18 | – | – | – | – | – | – | –
O=C(NCc1ccc(F)cc1)c1nc2ccccn2c(=O)c1O | 22 | – | – | – | – | – | – | –
CCN(C(=O)c1ccncc1)c1cccn2c(=O)c(O)c(C(=O)NCc3ccc(F)cc3)nc12 | 50 | – | – | – | – | > 1000 | > 1000 | Non-toxic
Cc1cccn2c(=O)c(O)c(C(=O)NCc3ccc(F)cc3)nc12 | 9 | – | – | – | – | – | – | –
O=C(NCc1cccn2c(=O)c(O)c(C(=O)NCc3ccc(F)cc3)nc12)c1ccccc1 | 24 | – | – | – | – | – | – | –
CNc1cccn2c(=O)c(O)c(C(=O)NCc3ccc(F)cc3)nc12 | 130 | – | – | – | – | – | – | –
CCN(C(=O)CN1CCOCC1)c1cccn2c(=O)c(O)c(C(=O)NCc3ccc(F)cc3)nc12 | 23 | – | – | – | – | > 1000 | > 1000 | Non-toxic
CCN(C(=O)c1ccno1)c1cccn2c(=O)c(O)c(C(=O)NCc3ccc(F)cc3)nc12 | 18 | – | – | – | – | 500 | > 1000 | Non-toxic
CC(=O)N1CCN(Cc2cccn3c(=O)c(O)c(C(=O)NCc4ccc(F)cc4)nc23)CC1 | 185 | – | – | – | – | – | – | –
CCNc1cccn2c(=O)c(O)c(C(=O)NCc3ccc(F)cc3)nc12 | 36 | – | – | – | – | 1250 | > 1000 | Non-toxic
O=C(NCc1ccc(F)cc1)c1nc2c(CN3CCOCC3)cccn2c(=O)c1O | 170 | – | – | – | – | – | – | –
CCN(C(=O)c1ccccn1)c1cccn2c(=O)c(O)c(C(=O)NCc3ccc(F)cc3)nc12 | 21 | – | – | – | – | 250 | 1000 | Non-toxic

Second part, led by results:

IC50 [1] [nM] | half-life [5] [h] | clearance [6] [mL/min/kg] | bioavailability [7] [%] | AUC [8] [µM·h] | Compound | IC95 [2] [nM] | IC95 [3] [nM] | Activity [4]
21 | – | – | – | – | CCN(C(=O)C(=O)N1CCCC1)c1cccn2c(=O)c(O)c(C(=O)NCc3ccc(F)cc3)nc12 | 31 | 1000 | Non-toxic
185 | – | – | – | – | CCN(C(=O)CN(C)C)c1cccn2c(=O)c(O)c(C(=O)NCc3ccc(F)cc3)nc12 | > 1000 | > 1000 | Non-toxic
21 | – | – | – | – | CC(C)N(C(=O)C(=O)N(C)C)c1cccn2c(=O)c(O)c(C(=O)NCc3ccc(F)cc3)nc12 | 62 | > 1000 | Non-toxic
21 | – | – | – | – | CCN(C(=O)C(=O)N1CCN(C)CC1)c1cccn2c(=O)c(O)c(C(=O)NCc3ccc(F)cc3)nc12 | 125 | 500 | Non-toxic
70 | – | – | – | – | CN(C)c1cccn2c(=O)c(O)c(C(=O)NCc3ccc(F)cc3)nc12 | – | – | –
26 | – | – | – | – | CN(C)C(=O)C(=O)N(C)c1cccn2c(=O)c(O)c(C(=O)NCc3ccc(F)cc3)nc12 | 125 | 500 | Non-toxic
36 | 4.5 | 24 | 40 | 2.9 | CCN(C(=O)C(=O)N(C)C)c1cccn2c(=O)c(O)c(C(=O)NCc3ccc(F)cc3)nc12 | 62 | 250 | Non-toxic
21 | – | – | – | – | CCN(C(=O)c1cscn1)c1cccn2c(=O)c(O)c(C(=O)NCc3ccc(F)cc3)nc12 | 250 | > 1000 | Non-toxic
19 | – | – | – | – | CCN(CC)C(=O)C(=O)N(CC)c1cccn2c(=O)c(O)c(C(=O)NCc3ccc(F)cc3)nc12 | 62 | 125 | Non-toxic
50 | – | – | – | – | CCN(C(=O)c1nnc(C)o1)c1cccn2c(=O)c(O)c(C(=O)NCc3ccc(F)cc3)nc12 | 500 | > 1000 | Non-toxic
25 | – | – | – | – | CCN(C(=O)C(=O)N1CCOCC1)c1cccn2c(=O)c(O)c(C(=O)NCc3ccc(F)cc3)nc12 | 31 | 250 | Non-toxic
18 | – | – | – | – | CCCN(C(=O)C(=O)N(C)C)c1cccn2c(=O)c(O)c(C(=O)NCc3ccc(F)cc3)nc12 | 31 | 500 | Non-toxic
